Tests used:
Assay type in all cases: functional
Details in all cases: read-out: Activity
[1] = test system: SF-268; test: Growth inhibition of human SF-268 cells assessed as cell growth at 10 uM incubated for 48 hrs by sulforhodamine B assay relative to control
Procedure, shortened: (§1)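 Run by the NCI Developmental Therapeutics Program as part of its 60-line human tumour panel. Each compound tested at a single 10 µM dose. Growth expressed as % relative to untreated control cells (100%).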

[2] = test system: NCI-H23; test: Growth inhibition of human NCI-H23 cells assessed as cell growth at 10 uM incubated for 48 hrs by sulforhodamine B assay relative to control
Procedure, shortened: (§2)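 Submitted to the NCI Developmental Therapeutics Program for the NCI60 human tumour cell line panel. First screen at a single 10 µM concentration. Read-out is growth relative to untreated control cells set at 100%.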

[3] = test system: SR; test: Growth inhibition of human SR cells assessed as cell growth at 10 uM incubated for 48 hrs by sulforhodamine B assay relative to control; procedure, shortened: as §1
[4] = test system: LOX IMVI; test: Growth inhibition of human LOX IMVI cells assessed as cell growth at 10 uM incubated for 48 hrs by sulforhodamine B assay relative to control; procedure, shortened: as §2
[5] = test system: SK-MEL-5; test: Growth inhibition of human SK-MEL-5 cells assessed as cell growth at 10 uM incubated for 48 hrs by sulforhodamine B assay relative to control; procedure, shortened: as §1
[6] = test system: OVCAR-4; test: Growth inhibition of human OVCAR-4 cells assessed as cell growth at 10 uM incubated for 48 hrs by sulforhodamine B assay relative to control; procedure, shortened: as §1
[7] = test system: NCI-H322M; test: Growth inhibition of human NCI-H322M cells assessed as cell growth at 10 uM incubated for 48 hrs by sulforhodamine B assay relative to control; procedure, shortened: as §2
[8] = test system: OVCAR-5; test: Growth inhibition of human OVCAR-5 cells assessed as cell growth at 10 uM incubated for 48 hrs by sulforhodamine B assay relative to control; procedure, shortened: as §1
[9] = test system: UO-31; test: Growth inhibition of human UO-31 cells assessed as cell growth at 10 uM incubated for 48 hrs by sulforhodamine B assay relative to control; procedure, shortened: as §1
[10] = test system: SW-620; test: Growth inhibition of human SW-620 cells assessed as cell growth at 10 uM incubated for 48 hrs by sulforhodamine B assay relative to control; procedure, shortened: as §1
[11] = test system: K562; test: Growth inhibition of human K562 cells assessed as cell growth at 10 uM incubated for 48 hrs by sulforhodamine B assay relative to control; procedure, shortened: as §2
[12] = test system: UACC-62; test: Growth inhibition of human UACC-62 cells assessed as cell growth at 10 uM incubated for 48 hrs by sulforhodamine B assay relative to control; procedure, shortened: as §1
[13] = test system: HCC 2998; test: Growth inhibition of human HCC 2998 cells assessed as cell growth at 10 uM incubated for 48 hrs by sulforhodamine B assay relative to control
Procedure, shortened: (§3)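 NCI Developmental Therapeutics Program NCI60 panel. Compounds that were active in the 10 µM one-dose screen went on to dose–response testing. Growth at each concentration is expressed relative to untreated control (100%). GI50 (concentration giving 50% of maximal inhibition of proliferation) and TGI (concentration giving total growth inhibition) were derived from the curves.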

[14] = test system: SN12C; test: Growth inhibition of human SN12C cells assessed as cell growth at 10 uM incubated for 48 hrs by sulforhodamine B assay relative to control; procedure, shortened: as §1
[15] = test system: COLO 205; test: Growth inhibition of human COLO 205 cells assessed as cell growth at 10 uM incubated for 48 hrs by sulforhodamine B assay relative to control; procedure, shortened: as §3
[16] = test system: OVCAR-8; test: Growth inhibition of human OVCAR-8 cells assessed as cell growth at 10 uM incubated for 48 hrs by sulforhodamine B assay relative to control; procedure, shortened: as §1
[17] = test system: RXF 393; test: Growth inhibition of human RXF 393 cells assessed as cell growth at 10 uM incubated for 48 hrs by sulforhodamine B assay relative to control; procedure, shortened: as §1
[18] = test system: RPMI-8226; test: Growth inhibition of human RPMI-8226 cells assessed as cell growth at 10 uM incubated for 48 hrs by sulforhodamine B assay relative to control; procedure, shortened: as §1
[19] = test system: SF-295; test: Growth inhibition of human SF-295 cells assessed as cell growth at 10 uM incubated for 48 hrs by sulforhodamine B assay relative to control; procedure, shortened: as §1
[20] = test system: A549; test: Growth inhibition of human A549/ATCC cells assessed as cell growth at 10 uM incubated for 48 hrs by sulforhodamine B assay relative to control; procedure, shortened: as §3
[21] = test system: M14; test: Growth inhibition of human M14 cells assessed as cell growth at 10 uM incubated for 48 hrs by sulforhodamine B assay relative to control; procedure, shortened: as §2
[22] = test system: ACHN; test: Growth inhibition of human ACHN cells assessed as cell growth at 10 uM incubated for 48 hrs by sulforhodamine B assay relative to control
Procedure, shortened: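 NCI Developmental Therapeutics Program NCI60 human tumour cell line panel, one-dose primary screen with every compound at 10 µM. Growth is expressed as % of untreated control cells (100%).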

[23] = test system: MDA-MB-435; test: Growth inhibition of human MDA-MB-435 cells assessed as cell growth at 10 uM incubated for 48 hrs by sulforhodamine B assay relative to control; procedure, shortened: as §2
[24] = test system: HCT-116; test: Growth inhibition of human HCT-116 cells assessed as cell growth at 10 uM incubated for 48 hrs by sulforhodamine B assay relative to control; procedure, shortened: as §2
[25] = test system: KM12; test: Growth inhibition of human KM12 cells assessed as cell growth at 10 uM incubated for 48 hrs by sulforhodamine B assay relative to control; procedure, shortened: as §2
[26] = test system: OVCAR-3; test: Growth inhibition of human OVCAR-3 cells assessed as cell growth at 10 uM incubated for 48 hrs by sulforhodamine B assay relative to control; procedure, shortened: as §1
[27] = test system: U-251; test: Growth inhibition of human U-251 cells assessed as cell growth at 10 uM incubated for 48 hrs by sulforhodamine B assay relative to control; procedure, shortened: as §1
[28] = test system: Malme-3M; test: Growth inhibition of human Malme-3M cells assessed as cell growth at 10 uM incubated for 48 hrs by sulforhodamine B assay relative to control; procedure, shortened: as §2
[29] = test system: PC-3; test: Growth inhibition of human PC-3 cells assessed as cell growth at 10 uM incubated for 48 hrs by sulforhodamine B assay relative to control; procedure, shortened: as §1
[30] = test system: A498; test: Growth inhibition of human A498 cells assessed as cell growth at 10 uM incubated for 48 hrs by sulforhodamine B assay relative to control; procedure, shortened: as §3
[31] = test system: NCI-H226; test: Growth inhibition of human NCI-H226 cells assessed as cell growth at 10 uM incubated for 48 hrs by sulforhodamine B assay relative to control; procedure, shortened: as §2
[32] = test system: SNB-19; test: Growth inhibition of human SNB-19 cells assessed as cell growth at 10 uM incubated for 48 hrs by sulforhodamine B assay relative to control; procedure, shortened: as §1
[33] = test system: MDA-MB-468; test: Growth inhibition of human MDA-MB-468 cells assessed as cell growth at 10 uM incubated for 48 hrs by sulforhodamine B assay relative to control; procedure, shortened: as §2
[34] = test system: IGROV-1; test: Growth inhibition of human IGROV-1 cells assessed as cell growth at 10 uM incubated for 48 hrs by sulforhodamine B assay relative to control; procedure, shortened: as §2
[35] = test system: SK-MEL-28; test: Growth inhibition of human SK-MEL-28 cells assessed as cell growth at 10 uM incubated for 48 hrs by sulforhodamine B assay relative to control; procedure, shortened: as §1

Structure (SMILES)	growth at 10 µM [1] [%]	growth at 10 µM [2] [%]	growth at 10 µM [3] [%]	growth at 10 µM [4] [%]	growth at 10 µM [5] [%]	growth at 10 µM [6] [%]	growth at 10 µM [7] [%]	growth at 10 µM [8] [%]	growth at 10 µM [9] [%]	growth at 10 µM [10] [%]	growth at 10 µM [11] [%]	growth at 10 µM [12] [%]	growth at 10 µM [13] [%]	growth at 10 µM [14] [%]	growth at 10 µM [15] [%]	growth at 10 µM [16] [%]	growth at 10 µM [17] [%]	growth at 10 µM [18] [%]	growth at 10 µM [19] [%]	growth at 10 µM [20] [%]	further results
CC1(C)CCc2cc(-c3ccn(S(=O)(=O)c4ccc(C(F)(F)F)cc4)n3)ccc2O1	104	83.1	69.8	98.6	90.7	71.3	105	95.7	80.2	90.2	76.8	83.5	94.4	97.3	108	90.9	84.2	76.6	87.3	79.8	growth at 10 µM [21]: 92.5%; growth at 10 µM [22]: 101%; growth at 10 µM [23]: 96.6%; growth at 10 µM [24]: 80.6%; growth at 10 µM [25]: 98%; growth at 10 µM [26]: 104%; growth at 10 µM [27]: 89.1%; growth at 10 µM [28]: 97.3%; growth at 10 µM [29]: 76.6%; growth at 10 µM [30]: 74.2%; growth at 10 µM [31]: 75.6%; growth at 10 µM [32]: 113%; growth at 10 µM [33]: 64.2%; growth at 10 µM [34]: 89.3%; growth at 10 µM [35]: 99.6%
CC1(C)CCc2cc(-c3ccn(S(=O)(=O)c4ccccc4)n3)ccc2O1	85.4	75.5	56.7	85.2	75.7	64.2	91.7	89.7	63.6	71	10	73.3	83.2	98.8	96.1	84.3	81.7	59.5	81.4	77.6	growth at 10 µM [21]: 61%; growth at 10 µM [22]: 90.1%; growth at 10 µM [23]: 79%; growth at 10 µM [24]: 62.7%; growth at 10 µM [25]: 71.5%; growth at 10 µM [26]: 81.4%; growth at 10 µM [27]: 72.3%; growth at 10 µM [28]: 99.3%; growth at 10 µM [29]: 61.8%; growth at 10 µM [30]: 65.4%; growth at 10 µM [31]: 69.7%; growth at 10 µM [32]: 94.1%; growth at 10 µM [33]: 54.6%; growth at 10 µM [34]: 96.4%; growth at 10 µM [35]: 97.2%
COc1ccc(-c2ccn(S(=O)(=O)c3ccc(C)cc3)n2)cc1	95.9	67.9	79.2	84.2	68.3	62	96.7	112	75.9	90.2	75.4	70.9	86.9	86.9	112	83.4	86.3	69	78.5	79.7	growth at 10 µM [21]: 90%; growth at 10 µM [22]: 91.6%; growth at 10 µM [23]: 94.1%; growth at 10 µM [24]: 73.5%; growth at 10 µM [25]: 89.7%; growth at 10 µM [26]: 89.3%; growth at 10 µM [27]: 81.9%; growth at 10 µM [28]: 88.4%; growth at 10 µM [29]: 81.2%; growth at 10 µM [30]: 63.2%; growth at 10 µM [31]: 68.5%; growth at 10 µM [32]: 94.5%; growth at 10 µM [33]: 46.1%; growth at 10 µM [34]: 81.5%; growth at 10 µM [35]: 103%
Cc1cc(C)cc(S(=O)(=O)n2ccc(-c3ccc4c(c3)CCC(C)(C)O4)n2)c1	88.3	73.6	76.5	95	82.9	67.3	92	116	75	88.3	85.8	73.9	88.2	88	103	91	77.3	73.2	85	80.8	growth at 10 µM [21]: 82.7%; growth at 10 µM [22]: 92.8%; growth at 10 µM [23]: 93.8%; growth at 10 µM [24]: 77.8%; growth at 10 µM [25]: 82.7%; growth at 10 µM [26]: 87.8%; growth at 10 µM [27]: 85.6%; growth at 10 µM [28]: 82.9%; growth at 10 µM [29]: 82.4%; growth at 10 µM [30]: 63%; growth at 10 µM [31]: 66.8%; growth at 10 µM [32]: 94.6%; growth at 10 µM [33]: 54.6%; growth at 10 µM [34]: 105%; growth at 10 µM [35]: 102%
CCc1cccc(C)c1NC(=O)c1sc2nc3c(cc2c1N)C(=O)CCC3	38	32	2.24	36	-10	28	32	28	29	23	2	29	10.2	30	-58	20	4	-20	2	22.9	growth at 10 µM [21]: 7%; growth at 10 µM [22]: 22%; growth at 10 µM [23]: -36%; growth at 10 µM [24]: 17%; growth at 10 µM [25]: 14%; growth at 10 µM [26]: -26%; growth at 10 µM [27]: 2.81%; growth at 10 µM [28]: 48%; growth at 10 µM [29]: 23.3%; growth at 10 µM [30]: -13%; growth at 10 µM [31]: 49%; growth at 10 µM [32]: 42%; growth at 10 µM [33]: 9%; growth at 10 µM [34]: 30%; growth at 10 µM [35]: 39%
